From ChEMBL document CHEMBL4130549, “Synthesis and bioactivities study of new antibacterial peptide mimics: The dialkyl cationic amphiphiles” (Eur J Med Chem, 2018)
The source made the active and inactive calls. No cut-off for these calls is given here.

Legend:
Escherichia coli [1] = assay: Induction of cytoplasmic membrane depolarization in Escherichia coli ATCC 25922 at 20 ug/ml measured every 2 mins for 12 mins by diSC35 staining based fluorescence assay; type: functional, organism-based
Outline: (§1)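 Mid-log cells (4–6 h) pelleted, washed and resuspended (~10^8 CFU/mL) in PBS for S. aureus, or in 5 mM HEPES, 5 mM glucose and 100 mM KCl (1:1:1) for E. coli. Preloaded with diSC35 (10 µM, 50 µL), 30 min for S. aureus and 40 min plus EDTA (200 µM, 50 µL) for E. coli. Baseline read 8 min (ex 622/em 670 nm), then compound added to 20 µg/mL final and read every 2 min for 12 min. Water control.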

Enterobacteriaceae [2] = assay: Antibacterial activity against NDM-1-producing Enterobacteriaceae isolate N1 after 16 to 20 hrs by broth microdilution method; type: functional
Outline: (§2)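 Broth microdilution per CLSI in cation-adjusted Mueller-Hinton broth; 4-6 h cultures (~10⁸ CFU/mL) diluted to ~10⁶ CFU/mL and mixed 1:1 with twofold dilutions of water-dissolved compound (256 to 0.5 µg/mL). Incubated 16-20 h at 37 °C; MIC read visually. Each concentration run in duplicate, whole experiment repeated at least twice. MRSA, KPC and NDM-1 strains were clinical isolates.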

Klebsiella pneumoniae [3] = assay: Antibacterial activity against carbapenemase-producing Klebsiella pneumoniae isolate K10 after 16 to 20 hrs by broth microdilution method; type: functional; outline: as §2
Enterobacteriaceae [4] = assay: Antibacterial activity against NDM-1-producing Enterobacteriaceae isolate N4 after 16 to 20 hrs by broth microdilution method; type: functional; outline: as §2
Enterobacteriaceae [5] = assay: Antibacterial activity against NDM-1-producing Enterobacteriaceae isolate N2 after 16 to 20 hrs by broth microdilution method; type: functional; outline: as §2
Staphylococcus aureus [6] = assay: Antibacterial activity against methicillin-resistant Staphylococcus aureus isolate M9 after 16 to 20 hrs by broth microdilution method; type: functional
Outline: (§3)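 CLSI broth microdilution in cation-adjusted Mueller-Hinton broth. A 4-6 h culture was diluted to about 10⁶ CFU/mL and mixed 1:1 with twofold compound dilutions (256–0.5 µg/mL before mixing) prepared from aqueous stocks. Plates were incubated at 37 °C for 16-20 h. Each concentration was tested in duplicate, and the experiment was repeated at least twice.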

Enterobacteriaceae [7] = assay: Antibacterial activity against NDM-1-producing Enterobacteriaceae isolate N10 after 16 to 20 hrs by broth microdilution method; type: functional; outline: as §2
Klebsiella pneumoniae [8] = assay: Antibacterial activity against carbapenemase-producing Klebsiella pneumoniae after 16 to 20 hrs by broth microdilution method; type: functional; outline: as §2
Klebsiella pneumoniae [9] = assay: Antibacterial activity against carbapenemase-producing Klebsiella pneumoniae isolate K6 after 16 to 20 hrs by broth microdilution method; type: functional; outline: as §2
[10] = Hemolytic activity in sheep RBC after 1 hr; type: ADME, cell-based, Ovis aries, Erythrocyte; conditions: sheep red blood cells (erythrocytes)
Outline: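 Sheep RBCs suspended at 5% in PBS; 150 µL added to 50 µL compound dilutions (5120 to 10 µg/mL series). Incubated 1 h at 37 °C, then centrifuged; supernatant absorbance read at 540 nm. Lysis (%) = (A−A0)/(Atotal−A0)×100, with untreated 5% RBC as A0 and 0.1% Triton X-100 as total.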

Escherichia coli [11] = assay: Induction of outer membrane permeabilization in Escherichia coli ATCC 25922 at 20 ug/ml measured every 2 mins for 12 mins by NPN staining based fluorescence assay; type: functional, organism-based
Outline: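 Mid-log E. coli (~10^8 CFU/mL) in black plates pre-incubated about 40 min with NPN (10 µM, 50 µL). Baseline read 8 min (ex 350/em 420 nm), then compound added to 20 µg/mL final and fluorescence followed every 2 min for 12 min. Water-treated control.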

Klebsiella pneumoniae [12] = assay: Antibacterial activity against carbapenemase-producing Klebsiella pneumoniae isolate K4 after 16 to 20 hrs by broth microdilution method; type: functional; outline: as §2
Staphylococcus aureus [13] = assay: Antibacterial activity against methicillin-resistant Staphylococcus aureus isolate M3 after 16 to 20 hrs by broth microdilution method; type: functional; outline: as §3
Staphylococcus aureus [14] = assay: Antibacterial activity against methicillin-resistant Staphylococcus aureus isolate M1 after 16 to 20 hrs by broth microdilution method; type: functional; outline: as §3
Staphylococcus aureus [15] = assay: Induction of inner membrane permeabilization in Staphylococcus aureus ATCC 29213 at 20 ug/ml measured every 2 mins for 12 mins by propidium iodide staining based fluorescence assay; type: functional, organism-based
Outline: (§4)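 Mid-log cells (~10^8 CFU/mL) pre-incubated with propidium iodide (10 µM, 50 µL), 30 min for S. aureus and 40 min for E. coli. Fluorescence (ex 535/em 617 nm) read for 8 min, then compound added to 20 µg/mL final and monitored every 2 min for 12 min. Water-treated control.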

Klebsiella pneumoniae [16] = assay: Antibacterial activity against carbapenemase-producing Klebsiella pneumoniae isolate K2 after 16 to 20 hrs by broth microdilution method; type: functional; outline: as §2
Staphylococcus aureus [17] = assay: Antibacterial activity against methicillin-resistant Staphylococcus aureus isolate M4 after 16 to 20 hrs by broth microdilution method; type: functional; outline: as §3
Klebsiella pneumoniae [18] = assay: Antibacterial activity against carbapenemase-producing Klebsiella pneumoniae isolate K7 after 16 to 20 hrs by broth microdilution method; type: functional; outline: as §2
Staphylococcus aureus [19] = assay: Antibacterial activity against methicillin-resistant Staphylococcus aureus isolate M7 after 16 to 20 hrs by broth microdilution method; type: functional; outline: as §3
Enterobacteriaceae [20] = assay: Antibacterial activity against NDM-1-producing Enterobacteriaceae isolate N9 after 16 to 20 hrs by broth microdilution method; type: functional; outline: as §2
Staphylococcus aureus [21] = assay: Antibacterial activity against methicillin-resistant Staphylococcus aureus isolate M8 after 16 to 20 hrs by broth microdilution method; type: functional; outline: as §3
Escherichia coli [22] = assay: Antibacterial activity against Escherichia coli ATCC 25922 after 16 to 20 hrs by broth microdilution method; type: functional; outline: as §2
Enterobacteriaceae [23] = assay: Antibacterial activity against NDM-1-producing Enterobacteriaceae isolate N6 after 16 to 20 hrs by broth microdilution method; type: functional; outline: as §2
Klebsiella pneumoniae [24] = assay: Antibacterial activity against carbapenemase-producing Klebsiella pneumoniae isolate K8 after 16 to 20 hrs by broth microdilution method; type: functional; outline: as §2
Enterobacteriaceae [25] = assay: Antibacterial activity against NDM-1-producing Enterobacteriaceae after 16 to 20 hrs by broth microdilution method; type: functional; outline: as §2
Klebsiella pneumoniae [26] = assay: Antibacterial activity against carbapenemase-producing Klebsiella pneumoniae isolate K9 after 16 to 20 hrs by broth microdilution method; type: functional; outline: as §2
Klebsiella pneumoniae [27] = assay: Antibacterial activity against carbapenemase-producing Klebsiella pneumoniae isolate K5 after 16 to 20 hrs by broth microdilution method; type: functional; outline: as §2
Enterococcus faecalis = assay: Antibacterial activity against Enterococcus faecalis after 16 to 20 hrs by broth microdilution method; type: functional; outline: as §2
Enterobacteriaceae [28] = assay: Antibacterial activity against NDM-1-producing Enterobacteriaceae isolate N3 after 16 to 20 hrs by broth microdilution method; type: functional; outline: as §2
Staphylococcus aureus [29] = assay: Antibacterial activity against methicillin-resistant Staphylococcus aureus isolate M5 after 16 to 20 hrs by broth microdilution method; type: functional; outline: as §3
Klebsiella pneumoniae [30] = assay: Antibacterial activity against carbapenemase-producing Klebsiella pneumoniae isolate K3 after 16 to 20 hrs by broth microdilution method; type: functional; outline: as §2
Salmonella enterica = assay: Antibacterial activity against Salmonella enterica after 16 to 20 hrs by broth microdilution method; type: functional; outline: as §2
Staphylococcus aureus [31] = assay: Antibacterial activity against Staphylococcus aureus ATCC 29213 after 16 to 20 hrs by broth microdilution method; type: functional; outline: as §3
Enterobacteriaceae [32] = assay: Antibacterial activity against NDM-1-producing Enterobacteriaceae isolate N5 after 16 to 20 hrs by broth microdilution method; type: functional; outline: as §2
Klebsiella pneumoniae [33] = assay: Antibacterial activity against carbapenemase-producing Klebsiella pneumoniae isolate K1 after 16 to 20 hrs by broth microdilution method; type: functional; outline: as §2
Escherichia coli [34] = assay: Induction of inner membrane permeabilization in Escherichia coli ATCC 25922 at 20 ug/ml measured every 2 mins for 12 mins by propidium iodide staining based fluorescence assay; type: functional, organism-based; outline: as §4
Enterobacteriaceae [35] = assay: Antibacterial activity against NDM-1-producing Enterobacteriaceae isolate N8 after 16 to 20 hrs by broth microdilution method; type: functional; outline: as §2
Staphylococcus aureus [36] = assay: Antibacterial activity against methicillin-resistant Staphylococcus aureus isolate M6 after 16 to 20 hrs by broth microdilution method; type: functional; outline: as §3
Staphylococcus aureus [37] = assay: Antibacterial activity against methicillin-resistant Staphylococcus aureus after 16 to 20 hrs by broth microdilution method; type: functional; outline: as §3
Staphylococcus aureus [38] = assay: Induction of cytoplasmic membrane depolarization in Staphylococcus aureus ATCC 29213 at 20 ug/ml measured every 2 mins for 12 mins by diSC35 staining based fluorescence assay; type: functional, organism-based; outline: as §1
Enterobacteriaceae [39] = assay: Antibacterial activity against NDM-1-producing Enterobacteriaceae isolate N7 after 16 to 20 hrs by broth microdilution method; type: functional; outline: as §2
Staphylococcus aureus [40] = assay: Antibacterial activity against methicillin-resistant Staphylococcus aureus isolate M2 after 16 to 20 hrs by broth microdilution method; type: functional; outline: as §3
Staphylococcus aureus [41] = assay: Antibacterial activity against methicillin-resistant Staphylococcus aureus isolate M10 after 16 to 20 hrs by broth microdilution method; type: functional; outline: as §3

Question: Which Activity (Escherichia coli [1]) does the source give for `CCCCCCCN(CCCCCCC)C(=O)[C@@H](N)CCCCN.Cl.Cl` here?
Answer: Its Activity is “Active”.

Question: What about the MIC (Enterobacteriaceae [2]) of the same compound?
Answer: Its MIC is 32 µg/mL.

Question: And the MIC (Klebsiella pneumoniae [3])?
Answer: The MIC was 16 µg/mL.

Question: What about the MIC (Enterobacteriaceae [4]) of the same compound?
Answer: Its MIC is 32 µg/mL.

Question: And the MIC (Enterobacteriaceae [5])?
Answer: The MIC was 32 µg/mL.

Question: What about the MIC (Staphylococcus aureus [6]) of the same compound?
Answer: Its MIC is 4 µg/mL.

Question: And the MIC (Enterobacteriaceae [7])?
Answer: The MIC was 16 µg/mL.

Question: What about the MIC (Klebsiella pneumoniae [8]) of the same compound?
Answer: Its MIC is 16 µg/mL.

Question: What about the MIC (Klebsiella pneumoniae [9]) of the same compound?
Answer: Its MIC is 16 µg/mL.

Question: What about the HC50 at 1 h [10] of the same compound?
Answer: The HC50 at 1 h was 434 µg/mL.

Question: What about the Activity (Escherichia coli [11]) of the same compound?
Answer: The Activity was “Active”.

Question: And the MIC (Klebsiella pneumoniae [12])?
Answer: Its MIC is 16 µg/mL.

Question: And the MIC (Staphylococcus aureus [13])?
Answer: The MIC was 16 µg/mL.

Question: What about the MIC (Staphylococcus aureus [14]) of the same compound?
Answer: The MIC was 8 µg/mL.

Question: And the Activity (Staphylococcus aureus [15])?
Answer: Its Activity is “Active”.

Question: And the MIC (Klebsiella pneumoniae [16])?
Answer: The MIC was 16 µg/mL.

Question: And the MIC (Staphylococcus aureus [17])?
Answer: The MIC was 16 µg/mL.

Question: What about the MIC (Klebsiella pneumoniae [18]) of the same compound?
Answer: The MIC was 16 µg/mL.

Question: And the MIC (Staphylococcus aureus [19])?
Answer: Its MIC is 4 µg/mL.

Question: What about the MIC (Enterobacteriaceae [20]) of the same compound?
Answer: The MIC was 16 µg/mL.

Question: And the MIC (Staphylococcus aureus [21])?
Answer: Its MIC is 8 µg/mL.

Question: What about the MIC (Escherichia coli [22]) of the same compound?
Answer: The MIC was 8 µg/mL.

Question: What about the MIC (Enterobacteriaceae [23]) of the same compound?
Answer: The MIC was 16 µg/mL.

Question: And the MIC (Klebsiella pneumoniae [24])?
Answer: Its MIC is 16 µg/mL.

Question: What about the MIC (Enterobacteriaceae [25]) of the same compound?
Answer: Its MIC is 16 µg/mL.

Question: What about the MIC (Klebsiella pneumoniae [26]) of the same compound?
Answer: Its MIC is 16 µg/mL.

Question: And the MIC (Klebsiella pneumoniae [27])?
Answer: Its MIC is 16 µg/mL.

Question: What about the MIC (Enterococcus faecalis) of the same compound?
Answer: The MIC was 8 µg/mL.

Question: What about the MIC (Enterobacteriaceae [28]) of the same compound?
Answer: Its MIC is 32 µg/mL.

Question: And the MIC (Staphylococcus aureus [29])?
Answer: The MIC was 8 µg/mL.

Question: And the MIC (Klebsiella pneumoniae [30])?
Answer: Its MIC is 16 µg/mL.

Question: And the MIC (Salmonella enterica)?
Answer: The MIC was 16 µg/mL.

Question: What about the MIC (Staphylococcus aureus [31]) of the same compound?
Answer: Its MIC is 8 µg/mL.

Question: What about the MIC (Enterobacteriaceae [32]) of the same compound?
Answer: The MIC was 16 µg/mL.

Question: What about the MIC (Klebsiella pneumoniae [33]) of the same compound?
Answer: The MIC was 16 µg/mL.

Question: And the Activity (Escherichia coli [34])?
Answer: The Activity was “Active”.

Question: What about the MIC (Enterobacteriaceae [35]) of the same compound?
Answer: Its MIC is 32 µg/mL.

Question: What about the MIC (Staphylococcus aureus [36]) of the same compound?
Answer: The MIC was 4 µg/mL.

Question: And the MIC (Staphylococcus aureus [37])?
Answer: Its MIC is 4 µg/mL.

Question: And the Activity (Staphylococcus aureus [38])?
Answer: Its Activity is “Active”.

Question: What about the MIC (Enterobacteriaceae [39]) of the same compound?
Answer: Its MIC is 32 µg/mL.

Question: And the MIC (Staphylococcus aureus [40])?
Answer: Its MIC is 16 µg/mL.

Question: And the MIC (Staphylococcus aureus [41])?
Answer: The MIC was 4 µg/mL.
